Measured values taken from BindingDB's records for doi:10.1016/j.bmcl.2007.03.101 (Eli Lilly, 2007).

Target: T1, 5-hydroxytryptamine receptor 1A (Homo sapiens, UniProt P08908)
T1 sequence (P08908 whole entry): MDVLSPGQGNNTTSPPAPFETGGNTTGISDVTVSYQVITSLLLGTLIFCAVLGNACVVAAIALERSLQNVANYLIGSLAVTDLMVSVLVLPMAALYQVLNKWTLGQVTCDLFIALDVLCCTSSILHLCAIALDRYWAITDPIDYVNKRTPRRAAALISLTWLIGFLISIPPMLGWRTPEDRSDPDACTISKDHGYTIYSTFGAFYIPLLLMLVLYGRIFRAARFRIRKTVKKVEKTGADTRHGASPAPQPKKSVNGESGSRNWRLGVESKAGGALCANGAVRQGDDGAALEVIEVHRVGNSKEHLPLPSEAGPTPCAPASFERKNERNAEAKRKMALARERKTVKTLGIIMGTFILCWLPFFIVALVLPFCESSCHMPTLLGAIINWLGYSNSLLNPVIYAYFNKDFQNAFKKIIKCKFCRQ
Experiment: Displacement of [3H]8-OH-DPAT from human 5HT1A expressed in LM(tk-) cells
Summary of the method: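 Human 5-HT1A was cloned into L-M(tk-) cells, and membrane homogenates were prepared. Binding used [3H]-8-OH-DPAT as radioligand. Ki (nM) is the mean of runs in triplicate.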

C[C@H]1CN(c2cccc3cc(F)ccc23)CCN1CC[C@H]1OCC2=CC(C(N)=O)=CCC21 (stereo partly drawn) [(1R)-1-(2-((S)-4-(6-fluoronaphthalen-1-yl)-2-methylpiperazin-1-yl)ethyl)-1,3,7,7a-tetrahydroisobenzofuran-5-carboxamide]
Ki: 13 nM
